Screening results deposited in PubChem BioAssay by The Scripps Research Institute Molecular Screening Center.
ARFGAP1 inh = inhibitors of rat ARFGAP1 GAP activity, primary screen, biochemical, fluorescence polarization, GDP tracer; hit rate 0.26% among 360,000; inhibition, % at 16.5 µM; AID 651572, 2012; Arfgap1-stimulated ARF1 GTP hydrolysis, GDP FP detection; ADP-ribosylation factor GTPase-activating protein 1 (Rattus norvegicus), Q62848;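 active = inhibition above a per-plate limit, mean inhibition of low control wells plus 3 SD, cut at about 25% in these data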;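 also: 0% = DMSO wells with enzyme and 100% = wells lacking Arfgap1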
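Replicates: Single well per compound | Assay system: Truncated rat Arfgap1 GAP domain | Control set: No-Arfgap1 wells (100%) versus DMSO full-reaction wells (0%) | Times: Enzyme reaction 120 min at 25 °C after 20 min preincubation | Reagent: Human ARF1(Δ1-17)-GTP substrate | Measured by: Tracer-displacement fluorescence polarization with EDTA stop, 620/688 nm | Measure: Percent inhibition of Arfgap1-stimulated GTP hydrolysis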
PAFAH1B3 inh = PAFAH1B3 enzyme inhibitors, primary screen, biochemical, fluorescence polarization, human. Platelet-activating factor acetylhydrolase IB subunit alpha1 (Homo sapiens), Q15102. hit rate 0.28% among 340,000. recombinant PAFAH1B3, FP-rhodamine probe. inhibition, % at 3.39 µM;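 active = inhibition above the screen-wide average of all tested compounds plus 3 SD, cut at about 25% in these data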;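 also: 0% = enzyme with DMSO only and 100% = wells lacking PAFAH1B3 protein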
ASAP1 inh = inhibitors of human ASAP1 ArfGAP activity, primary screen, biochemical, fluorescence polarization. ASAP1-stimulated ARF1 GTP hydrolysis, GDP FP detection. inhibition, % at 16.5 µM. hit rate 0.19% among 360,000. AID 624377, 2012; in the data active = inhibition above about 25%;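 also: 0% = vehicle with enzyme and substrate and 100% = no enzyme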
PAFAH1B2 FP inh = PAFAH1B2 enzyme inhibitors, primary screen, biochemical, fluorescence polarization, human. Platelet-activating factor acetylhydrolase IB subunit alpha2 (Homo sapiens), P68402. recombinant PAFAH1B2, FP-rhodamine activity probe. inhibition, % at 3.39 µM. hit rate 1.2% among 340,000. AID 492953, 2010;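 active = inhibition above the mean of all tested compounds plus 3 SD, cut at about 24% in these data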;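 also: 0% = enzyme with DMSO and 100% = wells lacking PAFAH1B2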
Target sequence (P68402 whole entry, looked up): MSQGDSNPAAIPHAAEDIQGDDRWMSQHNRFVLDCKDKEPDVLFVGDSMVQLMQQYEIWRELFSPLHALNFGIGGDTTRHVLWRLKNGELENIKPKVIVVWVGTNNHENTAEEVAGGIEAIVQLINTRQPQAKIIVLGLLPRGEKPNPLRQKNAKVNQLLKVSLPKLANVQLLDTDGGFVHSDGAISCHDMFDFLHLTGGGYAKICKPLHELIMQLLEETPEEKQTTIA
PAFAH2 FP inh = PAFAH2 enzyme inhibitors, primary screen, biochemical, fluorescence polarization, human; recombinant PAFAH2, FP-rhodamine activity probe; inhibition, % at 3.39 µM; hit rate 0.99% among 340,000;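 active = inhibition above the mean over all tested compounds plus 3 SD, cut at about 30% in these data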;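 also: inhibitors block probe labeling of enzyme so polarization drops; 0% = enzyme with DMSO and 100% = wells lacking PAFAH2 protein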
pPAFAH FP inh = pPAFAH enzyme inhibitors, primary screen, biochemical, fluorescence polarization, human; Platelet-activating factor acetylhydrolase (Homo sapiens), Q13093; recombinant pPAFAH, FP-rhodamine probe fluorescence polarization; inhibition, % at 3.39 µM; hit rate 1.5% among 330,000;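 active = inhibition above the mean inhibition across the screen plus 3 SD, cut at about 25% in these data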;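 also: inhibitors block binding of the rhodamine activity-based probe so polarization drops; 0% = enzyme with DMSO and 100% = wells lacking pPAFAH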
Target sequence (Q13093 whole entry, looked up): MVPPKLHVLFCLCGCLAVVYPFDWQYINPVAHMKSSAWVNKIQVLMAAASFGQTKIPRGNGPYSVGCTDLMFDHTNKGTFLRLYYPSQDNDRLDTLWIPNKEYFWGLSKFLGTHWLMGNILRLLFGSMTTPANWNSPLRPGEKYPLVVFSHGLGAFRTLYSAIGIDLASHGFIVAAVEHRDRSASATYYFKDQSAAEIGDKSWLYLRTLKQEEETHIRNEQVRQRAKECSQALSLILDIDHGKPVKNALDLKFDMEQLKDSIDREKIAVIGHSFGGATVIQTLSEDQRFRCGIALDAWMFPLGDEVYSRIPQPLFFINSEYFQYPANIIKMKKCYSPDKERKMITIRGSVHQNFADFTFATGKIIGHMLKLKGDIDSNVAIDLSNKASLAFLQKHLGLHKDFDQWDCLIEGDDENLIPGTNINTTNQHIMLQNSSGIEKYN
* hit, by the source's call; . = no result shown. This is a sample that favours compounds with a hit; in the whole collection about 2.7% have one here.

SMILES	ARFGAP1 inh	PAFAH1B3 inh	ASAP1 inh	PAFAH1B2 FP inh	PAFAH2 FP inh	pPAFAH FP inh
O=C(COC(=O)CCC1CCCC1)Nc1ccc(F)cc1	7.2	-2.2	8.7	12.4	27.4	31.7*
C[C@H]1C(C(=O)N(C)C2CCCCC2)=Cc2c(n(-c3ccc(F)cc3)c(=O)n2CCCOc2ccccc2)C=C1c1ccccc1	-1.1	.	7.2	.	.	.
Cc1ccc(S(=O)(=O)Nc2cc(C(=O)O)ccc2N2CCCCC2)cc1	1.6	-3.1	1.0	8.7	2.9	12.1
CCOc1ccc(C=NNc2ccc(S(=O)(=O)Nc3ccccc3C(=O)O)cc2[N+](=O)[O-])cc1OC	.	13.1	.	11.2	28.8	25.1*
COc1cccc(/C=C/C(=O)OCC(=O)Nc2ccc(Cl)cn2)c1	.	-3.5	.	5.5	31.5*	1.7
C[C@@H]1C=CCCO[C@]12C(=O)N(CC1CC1)c1ccccc12	-4.0	.	8.8	.	.	.
CN(NS(=O)(=O)c1ccc(Cl)cc1)c1ncc(C(F)(F)F)cc1Cl	-6.3	4.5	-7.2	27.9*	-1.6	-3.4
O=C(NN1C(=O)/C(=C\c2cccnc2)SC1=S)C(c1ccccc1)c1ccccc1	-0.6	5.5	0.8	29.4*	7.3	12.9
CCOc1ccccc1NC(=O)Cn1cnc2c(nnn2-c2cccc(OC)c2)c1=O	4.9	-2.0	-4.4	3.4	-3.6	0.4
N#Cc1c(-c2ccccc2)nc(SCC(=O)N(c2ccccc2)c2ccccc2)[nH]c1=O	-18.4	8.3	5.2	38.9*	-3.8	-0.1
C[C@@H]1CN([C@H](C)CO)C(=O)c2c(c3ccccc3n2C)-c2ccccc2CO[C@@H]1CN(C)S(=O)(=O)c1cccs1	6.2	.	-6.2	.	.	.
CC(C)(C)C1CCC2(CC1)C(C#N)=C(SCC(=O)Nc1ccccc1)NC(=O)C2C#N (stereo not drawn)	-0.4	8.1	6.8	57.5*	5.0	8.9
O=C(COc1ccc(Br)cc1)NC(=S)Nc1ccccc1N1CCOCC1	-1.4	8.8	-4.8	26.2*	-10.3	2.4
NC(=O)c1ccsc1NC(=O)c1ccc([N+](=O)[O-])o1	-11.0	8.8	-3.2	8.7	35.7*	35.7*
O=S1(=O)CC(N2CCN(CCO)CC2)CN1Cc1cn(Cc2cccc(C(F)(F)F)c2)nn1 (stereo not drawn)	-8.4	.	-7.0	.	.	.
CCC1(C2=CCCCC2)C(=O)NC(=S)N=C1N (stereo not drawn)	-3.6	11.8	-11.4	4.2	-4.8	.
CC(Oc1ccc(Br)cc1)C(=O)NCC(c1cccs1)N1CCOCC1 (stereo not drawn)	3.2	10.5	11.4	26.5*	3.0	1.7
c1ccc(CC(Nc2cccnc2)c2ccccc2)cc1 (stereo not drawn)	22.9	.	13.3	.	.	.
O=C1CCN(CCc2ccccc2)CCN1CCSc1ccccc1	-3.4	7.3	1.0	4.1	16.0	30.5*
Cc1cc(-c2csc(NC(=O)c3ccc(=O)[nH]c3)n2)c(C)n1Cc1ccccc1	1.9	8.6	12.8	7.3	-14.2	31.3*
COc1cc(NC(=O)c2ccc3c(c2)OCO3)c2ncccc2c1	6.8	-0.3	20.2	4.9	4.0	-2.0
N#Cc1c(-c2ccccc2)nc(SCC(=O)N2c3ccccc3Sc3ccccc32)[nH]c1=O	-19.8	-9.4	2.7	24.5*	-12.6	3.1
Cc1ccc(/C=N/n2c(-c3ccccc3)n[nH]c2=S)cc1	-6.1	7.7	6.8	3.5	4.8	8.9
On1nnc2ccccc21	6.1	6.2	1.0	0.6	-6.2	-6.7
O=S(=O)(O)c1cc(O)c2c(O)c(N=Nc3cc(Cl)ccc3O)c(S(=O)(=O)O)cc2c1	.	35.4*	.	33.7*	48.6*	33.2*
SMILES	ARFGAP1 inh	PAFAH1B3 inh	ASAP1 inh	PAFAH1B2 FP inh	PAFAH2 FP inh	pPAFAH FP inh
O=C(Nc1cccc(F)c1)N1CCc2nc(NCc3cccc(Oc4ccccc4)c3)ncc2C1	6.3	.	-5.4	.	.	.
O=C(CCNC(=O)c1ccccc1)NNC(=O)COc1ccccc1Cl	13.6	2.9	1.3	0.9	-5.0	-6.5
O=C(O)c1cccc(-n2c(O)c(C=C3N=c4ccccc4=N3)sc2=S)c1	0.2	4.7	0.9	5.5	2.6	28.8*
Cc1cccc(CS(=O)(=O)Cc2ccc(C(=O)NCCc3ccccc3)o2)c1	-8.0	7.6	3.6	3.6	6.2	28.6*
O=c1oc2ccccc2nc1/C=C(O)/C=C\c1ccccc1	7.6	-1.9	5.5	6.2	2.4	32.8*
O=C(O)CN1C(=O)/C(=C\c2cc([N+](=O)[O-])ccc2OCc2ccccc2Cl)SC1=S	-5.3	11.8	0.0	7.0	25.0	44.9*
CCC1CCC2(CC1)NC(=O)N(CC(=O)NCc1ccccc1Cl)C2=O (stereo not drawn)	15.6	-0.6	-1.1	0.7	-1.9	-1.4
CC(=O)SC1CC(=O)C=C2CCC3C4CCC(=O)OC4(C)CCC3C21C (stereo not drawn)	-3.3	9.9	10.9	3.2	0.4	.
C=CCn1c(SCC(=O)c2ccc(O)c(O)c2)nnc1-c1ccc(OC)cc1	-5.6	19.3	-9.1	6.9	14.9	29.8*
Cc1ccc(-c2c(C(=O)NCc3ccccc3)oc(=O)c3ccccc23)cc1	1.8	1.2	11.6	10.1	24.2	32.0*
O=C(NCc1cc([N+](=O)[O-])ccc1O)c1cccnc1Sc1ccc(Cl)cc1	-2.3	7.6	11.0	-3.7	16.5	4.3
O=C(NCc1ccccc1)[C@H]1CCCN1C(=O)[C@H]1CCCN1C(=O)c1ccccc1C(F)(F)F	1.5	.	-4.3	.	.	.
COc1ccc(C(=O)OCC(=O)NC(=O)NC2CCCC2)c(O)c1	5.7	2.5	5.6	1.0	2.2	0.2
O=C(COC(=O)CCC1CCCCC1)Nc1ccc(OC(F)F)cc1	11.4	-5.0	16.7	3.3	11.2	26.1*
CCC1COC(c2cccn2Cc2ccc(Cl)cc2)=N1 (stereo not drawn)	-19.0	0.8	0.0	1.5	4.2	28.4*
Cc1ccc(CSc2nc3c(c(=O)[nH]2)CCC3)cc1	5.7	10.3	-15.8	24.8*	1.9	8.3
COc1cccc(CNC(=O)COC(=O)C2CC3CCCC(C2)C3=O)c1 (stereo not drawn)	-10.9	6.2	9.3	3.0	-4.4	-1.1
